NR2E3 ag-1 = NR2E3 (human) agonism; inhibition of corepressor binding, % at 4.78 µM; GST-NR2E3/biotin-RetCOR TR-FRET, 1536-well; AID 2300; 320,000 compounds, 0.12% hits;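 active means percent inhibition above the cutoff of mean plus 3 SD of all tested compounds, set per screening campaign, cut at about 20% in these data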;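 further: 0% = DMSO wells and 100% = biotin wells as full block of FRET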
Target sequence (Q9Y5X4 whole entry, looked up): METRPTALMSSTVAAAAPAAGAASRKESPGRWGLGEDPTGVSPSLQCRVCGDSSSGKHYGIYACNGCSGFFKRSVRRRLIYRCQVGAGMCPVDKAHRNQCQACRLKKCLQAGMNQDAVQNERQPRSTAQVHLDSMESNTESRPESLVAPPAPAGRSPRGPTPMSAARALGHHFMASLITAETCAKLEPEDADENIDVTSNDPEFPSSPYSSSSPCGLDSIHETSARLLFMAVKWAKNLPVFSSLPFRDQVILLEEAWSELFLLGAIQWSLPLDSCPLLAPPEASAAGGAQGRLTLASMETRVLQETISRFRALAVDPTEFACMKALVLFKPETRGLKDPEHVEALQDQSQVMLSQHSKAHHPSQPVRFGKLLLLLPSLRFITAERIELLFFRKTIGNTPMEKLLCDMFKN
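Assay system: NR2E3–RetCOR corepressor complex. Quantity: 1.35 nM GST-NR2E3. Buffer or medium: pH 7.5 Tris-based buffer. Reagent: biotinylated RetCOR corepressor at 7 nM final. Schedule: 5 h at 4 °C. Detection: TR-FRET, emission read at 617 and 671 nm. Replicates: one well per compound, singlicate testing.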
proKLK7 act = activators of human kallikrein-7 zymogen | P49862 | purified proKLK7, EDANS-DABCYL substrate fluorescence; 100% is mature enzyme control, 0% vehicle | activation, % at 7 µM | 370,000 compounds, 0.9% hits | AID 652039;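 active means activation above the mean of all tested compounds plus 3 SD, computed per campaign excluding outliers beyond control limits, cut at about 13% in these data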
Target sequence (P49862 whole entry, looked up): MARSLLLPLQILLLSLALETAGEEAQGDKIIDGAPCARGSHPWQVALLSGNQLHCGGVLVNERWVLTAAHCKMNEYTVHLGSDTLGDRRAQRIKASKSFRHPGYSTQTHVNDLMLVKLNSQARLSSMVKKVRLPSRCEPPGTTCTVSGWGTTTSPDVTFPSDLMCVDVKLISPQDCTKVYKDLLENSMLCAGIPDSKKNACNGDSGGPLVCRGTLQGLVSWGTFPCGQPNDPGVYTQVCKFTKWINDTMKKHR
NR2E3 ag-2 = agonists of human NR2E3 nuclear receptor; CHO-S Gal4-NCOR/VP16-NR2E3 two-hybrid, luciferase; inhibition of corepressor binding, % at 3.98 µM; 360,000 compounds, 0.35% hits; AID 602229;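 active means inhibition above the mean of all tested compounds plus 3 SD, cut at about 70% in these data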;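 further: 0% = DMSO with NR2E3 transfected cells and 100% = cells lacking NR2E3 construct; higher means lower luciferase signal from less NR2E3 corepressor binding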
JMJD2C inh = inhibitors of human GASC-1 (JMJD2C) demethylase. GST-JMJD2C(1-420) H3K9me3 demethylation, DELFIA europium. AID 2099. inhibition, % at 2.35 µM. 330,000 compounds, 0.069% hits. Q9H3R0;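 active means more than half of a compound's replicate wells show inhibition beyond 50%, single wells judged on their own value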;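 further: signal counts dimethyl H3K9 product captured on neutravidin plate; 0% = median of DMSO wells and 100% = 0.3 times that DMSO median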
ADAM10 inh = inhibitors of human ADAM10. recombinant ADAM10, EDANS/DABCYL FRET peptide cleavage, 3 h. AID 720582. O14672. inhibition, % at 7 µM. 370,000 compounds, 0.62% hits;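 active means inhibition above a per-campaign cutoff equal to the mean of compounds falling between control-based bounds plus 3 SD, cut at about 20% in these data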;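 further: 0% = DMSO wells while the 100% control is not disclosed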
ADAM17 inh = ADAM17 inhibition, QFRET primary screen; AID 720648; inhibition, % at 6.95 µM; recombinant ADAM17, EDANS/DABCYL FRET peptide cleavage; 370,000 compounds, 0.83% hits;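 active means inhibition above the mean of compounds lying between control limits plus 3 SD, set per campaign, cut at about 8.5% in these data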;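 further: 0% = DMSO-only wells as the low control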
ADAM10 counter = counter-screen for ADAM17 exosite inhibitors: inhibitors of human ADAM10; recombinant ADAM10, EDANS/DABCYL FRET peptide cleavage, 3 h; 2,900 compounds, 47% hits; inhibition, % at 6.95 µM; shares compounds with ADAM17 inh;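 active means mean inhibition over the triplicate runs exceeds the activity threshold set in the earlier primary screen, cut at about 20% in these data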;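 further: 0% = DMSO wells and 100% = marimastat wells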
ADAM17 confirm = human ADAM17 inhibition, confirmation; shares compounds with ADAM17 inh; recombinant ADAM17, EDANS/DABCYL QFRET peptide cleavage; inhibition, % at 6.95 µM; 2,900 compounds, 65% hits; AID 743257;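 active means mean inhibition across replicates above the hit cutoff set in the primary screen, cut at about 8.5% in these data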;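 further: 0% = DMSO wells and 100% = marimastat wells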
Starred values were filed as active, the others as inactive. This is a sample that favours compounds with a hit; in the whole collection about 2.5% have one here.

Results for CN1CC=C(c2ccccc2)N(c2ccccc2)C1=O ?
proKLK7 act: -1; ADAM10 inh: 0; ADAM17 inh: 1

What do the screens show for `O=C(c1cc(C2CC2)nn1-c1ccccc1)N1CCN(S(=O)(=O)c2ccccc2F)CC1`?
proKLK7 act: 0; NR2E3 ag-2: 12; ADAM10 inh: -14; ADAM17 inh: -2

Results for CCN1C(=O)c2cccc3c(S(=O)(=O)NCc4ccco4)ccc1c23 ?
NR2E3 ag-1: 3; proKLK7 act: 3; NR2E3 ag-2: 20; JMJD2C inh: 2; ADAM10 inh: -175; ADAM17 inh: -56

How did CCCCCC(=O)N1C[C@@H](O)[C@H](n2cc(-c3ccc(F)cc3)nn2)C[C@@H]1c1ccc(Cl)cc1 do in these assays?
proKLK7 act: 0; NR2E3 ag-2: -31; ADAM10 inh: 13; ADAM17 inh: 8

How did CCOC(=O)c1ccc(NS(=O)(=O)c2cnc[nH]2)cc1 do in these assays?
NR2E3 ag-1: 2; proKLK7 act: -1; NR2E3 ag-2: 4; JMJD2C inh: -5; ADAM10 inh: -10; ADAM17 inh: 9.3*; ADAM10 counter: -4; ADAM17 confirm: -3

Results for COc1ccc(S(=O)(=O)Nc2ccc3c(c2)CC(=O)N([C@@H](C)CO)C[C@@H](C)[C@@H](CN(C)Cc2ccccc2)O3)cc1 ?
proKLK7 act: 0; NR2E3 ag-2: 4; JMJD2C inh: -8; ADAM10 inh: 18; ADAM17 inh: 11*; ADAM10 counter: 13; ADAM17 confirm: 6

How did CCOC(=O)[C@@]12CCCC3=C1N(CCC3)C(=O)[C@H]2CC(=O)NCCCN1CCCC1=O do in these assays?
proKLK7 act: 0; ADAM10 inh: -7; ADAM17 inh: -4

What do the screens show for `COc1ccc(NC(=O)c2oc3ccccc3c2NC(=O)C(C)(C)C)cc1`?
NR2E3 ag-1: 4; proKLK7 act: 1; NR2E3 ag-2: 3; JMJD2C inh: 2; ADAM10 inh: 9; ADAM17 inh: 9.7*; ADAM10 counter: 9; ADAM17 confirm: 8.8*

What do the screens show for `CC(=O)Nc1ccc(SC[C@H](CC(C)C)N2CCN(CCc3ccccc3)CCC2=O)cc1`?
NR2E3 ag-1: 0; proKLK7 act: 0; NR2E3 ag-2: 11; JMJD2C inh: 2; ADAM10 inh: 6; ADAM17 inh: 9.0*; ADAM10 counter: -9; ADAM17 confirm: -1

What do the screens show for `CCOC(=O)C1=CCN(S(=O)(=O)c2ccccc2C)C1c1ccc(Cl)c(Cl)c1` (stereo not drawn)?
proKLK7 act: 1; NR2E3 ag-2: 8; ADAM10 inh: 16; ADAM17 inh: 13*; ADAM10 counter: 11; ADAM17 confirm: 7

What do the screens show for `COc1cc(O)ccc1/C=N/NC(=O)c1ccc([N+](=O)[O-])cc1`?
NR2E3 ag-1: 3; proKLK7 act: 0; NR2E3 ag-2: -8; JMJD2C inh: 4; ADAM10 inh: -1; ADAM17 inh: 2

Results for CC(CC(=O)c1cccs1)CC(=O)c1cccs1 ?
NR2E3 ag-1: 8; proKLK7 act: 0; NR2E3 ag-2: -45; JMJD2C inh: 36; ADAM10 inh: -10; ADAM17 inh: -4

How did Cc1cc(Cl)ccc1OCCCC(=O)N1CCN(S(=O)(=O)c2ccccc2)CC1 do in these assays?
NR2E3 ag-1: 0; proKLK7 act: 1; NR2E3 ag-2: 4; JMJD2C inh: 20; ADAM10 inh: 13; ADAM17 inh: 9.9*; ADAM10 counter: 30*; ADAM17 confirm: 16*

How did COC(=O)[C@@H]1C[C@@]2(O)[C@H](O)[C@H](O)[C@H](O)C[C@H]2N1Cc1ccc(C(F)(F)F)cc1 do in these assays?
NR2E3 ag-1: 4; proKLK7 act: 0; NR2E3 ag-2: -7; JMJD2C inh: -7; ADAM10 inh: 1; ADAM17 inh: 10*; ADAM10 counter: 7; ADAM17 confirm: 6

What do the screens show for `COC(=O)c1c(C)n(-c2ccc(OC)cc2)c2ccc(O)cc12`?
NR2E3 ag-1: -3; proKLK7 act: -1; NR2E3 ag-2: -7; JMJD2C inh: 2; ADAM10 inh: 19; ADAM17 inh: 12*; ADAM10 counter: 14; ADAM17 confirm: 11*

What do the screens show for `CCCCCCCCn1cnc2c(N)c(C)c(C)cc21`?
NR2E3 ag-1: 2; proKLK7 act: 1; NR2E3 ag-2: 0; JMJD2C inh: -1; ADAM10 inh: 7; ADAM17 inh: 8.8*; ADAM10 counter: 19; ADAM17 confirm: 9.0*

Results for CC(NC(=O)c1ccccc1)c1ccc(F)cc1 (stereo not drawn) ?
NR2E3 ag-1: -1; proKLK7 act: 1; NR2E3 ag-2: 13; JMJD2C inh: 5; ADAM10 inh: -2; ADAM17 inh: 0

What do the screens show for `COc1cccc(C(Nc2ccccn2)c2oc(CO)cc(=O)c2O)c1` (stereo not drawn)?
NR2E3 ag-1: -1; proKLK7 act: 0; NR2E3 ag-2: -27; JMJD2C inh: -13; ADAM10 inh: 1; ADAM17 inh: 13*; ADAM10 counter: 27*; ADAM17 confirm: 29*

Results for N=C(N)SCc1ccccn1 ?
NR2E3 ag-1: 0; proKLK7 act: 0; NR2E3 ag-2: -32; JMJD2C inh: -5; ADAM10 inh: -2; ADAM17 inh: -2

Results for NC(=O)C1=CN([C@@H]2O[C@H](COP(=O)(O)OP(=O)(O)OC[C@H]3O[C@@H](n4cnc5c(N)ncnc54)[C@H](O)[C@@H]3O)[C@@H](O)[C@H]2O)C=CC1 ?
proKLK7 act: 0; ADAM10 inh: -13; ADAM17 inh: 0

How did CCN(CC)c1ccc(NC(=O)CSc2nc3ccccc3c(=O)n2-c2cc(S(=O)(=O)N(C)C)ccc2C)cc1 do in these assays?
NR2E3 ag-1: -2; proKLK7 act: -1; NR2E3 ag-2: -2; JMJD2C inh: -8; ADAM10 inh: 19; ADAM17 inh: 10*; ADAM10 counter: 21*; ADAM17 confirm: 15*

Compound activity: PubChem BioAssay, several laboratories
